Test results taken from ChEMBL document CHEMBL4041513, “In silico identification, design and synthesis of novel piperazine-based antiviral agents targeting the hepatitis C virus helicase” (Eur J Med Chem, 2017).

Legend:
[1] = system: Hepatitis C virus; experiment: Antiviral activity against HCV genotype 1b infected in human HuH5.2 cells with persistent I389luc-ubi-neo/NS3-3'/5.1 replicon after 72 hrs by luciferase reporter gene assay; format: functional, cell-based, Hepacivirus hominis; conditions: Huh-5-2, 72 h
Procedure, shortened: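 Huh 5-2 cells carrying the genotype 1b I389luc-ubi-neo/NS3-3'/5.1 replicon were seeded at 6 500 cells/well in Geneticin-free DMEM/10% FCS and left overnight. Compounds from DMSO stocks were added in a four-step 1-to-5 series for the first screen or an eight-step 1-to-2 series for dose-response curves, then 72 h at 37 °C. Luciferase luminescence after lysis, as % of untreated controls, gave EC50; mean of ≥2 experiments.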

[2] = Cytotoxicity against human HuH5.2 cells assessed as reduction in cell viability after 72 hrs by MTS assay; format: cell-based, Huh-5-2
Procedure, shortened: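 Huh 5-2 cells carrying the genotype 1b I389luc-ubi-neo/NS3-3'/5.1 replicon were seeded at 6 500 cells/well in medium without Geneticin one day ahead. Compounds (DMSO stock) were added as 1:5 four-step or 1:2 eight-step dilutions for 72 h at 37 °C.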

[3] = Selectivity index, ratio of CC50 for human HuH5.2 cells to EC50 for HCV genotype 1b infected in human HuH5.2 cells with persistent I389luc-ubi-neo/NS3-3'/5.1 replicon
[4] = Inhibition of HCV NS3 helicase DNA unwinding activity using fluorescent DNA substrate by molecular beacon assay; design: species or system Hepacivirus hominis
Procedure, shortened: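 Molecular beacon unwinding reaction: 25 mM MOPS pH 6.5, 1.25 mM MgCl2, 5% DMSO, 5 µg/ml BSA, 0.01% Tween20, 0.05 mM DTT, 5 nM fluorescent DNA substrate, 12.5 nM NS3h, 1 mM ATP. Duplicate two-fold dilutions spanned 1 mM to 0.78 µM. Data normalised to no-inhibitor and no-enzyme controls; IC50 from variable-slope Hill fit.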

Compound	EC50 [1] [µM]	EC90 [1] [µM]	CC50 at 72 h [2] [µM]	Ratio CC50/EC50 [3]	IC50 [4] [µM]
O=S(=O)(NCCCN1CCN(CCCNS(=O)(=O)c2ccc(Cl)cc2)CC1)c1ccccc1	19.9	> 64	81.5	4.1	–
COc1ccc(S(=O)(=O)NCCC(=O)N2CCN(C(=O)CCNS(=O)(=O)c3ccc(OC)c(OC)c3)CC2)cc1OC	> 159	> 159	> 159	–	–
O=S(=O)(NCCCN1CCN(CCNS(=O)(=O)c2ccc(Cl)cc2)CC1)c1ccc(Cl)cc1	6.59	–	32.3	4.9	–
COc1ccc(OC)c(S(=O)(=O)NCCCN2CCN(CCCNS(=O)(=O)c3cc(OC)ccc3OC)CC2)c1	> 83.2	> 83.2	> 83.2	–	–
Cc1ccc2nc(N3C(=O)C(O)=C(C(=O)c4cc5ccccc5o4)C3c3cccc(O)c3)sc2c1 (stereo not given)	35.8	–	> 104	>2.8	–
O=S(=O)(NCCCN1CCCCC1)c1ccc(Cl)cc1	61.9	–	145	2.3	–
COc1ccc(OC)c(S(=O)(=O)NCCN2CCN(CCNS(=O)(=O)c3cc(OC)ccc3OC)CC2)c1	> 87.3	–	> 87.3	–	–
O=C1NC(=O)/C(=C\c2ccc(-c3ccc(Cl)cc3Cl)o2)S1	13.2	–	33.4	2.5	–
CC(C)(C)c1ccc(S(=O)(=O)NCCCN2CCN(CCCNS(=O)(=O)c3ccccc3)CC2)cc1	3.74	–	20.5	5.5	–
O=S(=O)(NCCCN1CCN(CCCNS(=O)(=O)c2ccccc2Cl)CC1)c1ccccc1Cl	–	–	> 182	–	–
Cc1ccc(S(=O)(=O)NCCN2CCN(CCNS(=O)(=O)c3ccc(C)cc3)CC2)cc1	> 104	> 104	> 104	–	–
COc1ccc(S(=O)(=O)NCCN2CCN(CCNS(=O)(=O)c3ccc(OC)cc3)CC2)cc1	> 97.5	> 97.5	> 97.5	–	–
CC(C)Oc1ccc(/C=N/N=C2/NC(=O)C(CC(=O)O)S2)cc1 (stereo not given)	127	–	> 149	>1.1	–
O=S(=O)(NCCCN1CCN(CCCNS(=O)(=O)c2cccc(Cl)c2)CC1)c1cccc(Cl)c1	76.9	173	> 182	>2.4	–
COc1ccc(OC)c(S(=O)(=O)NCCC(=O)N2CCN(C(=O)CCNS(=O)(=O)c3cc(OC)ccc3OC)CC2)c1	> 79.5	–	> 79.5	–	–
COc1ccc(S(=O)(=O)NCCCN2CCN(CCCNS(=O)(=O)c3ccc(OC)c(OC)c3)CC2)cc1OC	82	> 166	> 166	>2	–
COc1ccc(S(=O)(=O)NCCCN2CCN(CCCNS(=O)(=O)c3ccc(OC)cc3)CC2)cc1	> 92.5	> 92.5	> 92.5	–	–
O=C(NCCCN1CCN(CCCNC(=O)c2ccc(Cl)cc2)CC1)c1ccc(Cl)cc1	> 209	> 209	> 209	–	–
O=S(=O)(NCCCN1CCN(CCNS(=O)(=O)c2ccccc2)CC1)c1ccccc1	69.2	212	> 214	>3.1	–
O=S(=O)(NCCNc1ccc(NCCNS(=O)(=O)c2ccc(Cl)cc2)cc1)c1ccc(Cl)cc1	12.1	–	22	1.8	–
Cc1ccc(S(=O)(=O)NCCCN2CCN(CCCNS(=O)(=O)c3ccc(C)cc3)CC2)cc1	19.2	–	> 197	>10.3	–
O=S(=O)(NCCN1CCN(CCNS(=O)(=O)c2ccc(Cl)cc2)CC1)c1ccc(Cl)cc1	> 95.9	–	> 95.9	–	250
Cc1ccc(C(=O)C2=C(O)C(=O)N(Cc3ccco3)C2c2cccc(Cl)c2)o1 (stereo not given)	30.6	–	> 126	>4.1	–
O=S(=O)(NCCCN1CCN(CCCNS(=O)(=O)c2ccc(C(F)(F)F)cc2)CC1)c1ccc(Cl)cc1	10.1	33.5	63.7	6.3	–
O=S(=O)(NCCCN1CCN(CCCNS(=O)(=O)c2cccs2)CC1)c1cccs1	62	156	> 203	>3.3	–
O=S(=O)(NCCCN1CCN(CCCNS(=O)(=O)c2ccccc2)CC1)c1ccccc1	58.3	–	> 104	>1.8	–
COc1ccc(S(=O)(=O)NCCN2CCN(CCNS(=O)(=O)c3ccc(OC)c(OC)c3)CC2)cc1OC	85.8	> 87.3	> 87.3	>1	–

Compound	EC50 [1] [µM]	EC90 [1] [µM]	CC50 at 72 h [2] [µM]	Ratio CC50/EC50 [3]	IC50 [4] [µM]
Cc1ccc2nc(-c3ccc4nc(-c5ccc(N)cc5)sc4c3)sc2c1S(=O)(=O)O	–	–	–	–	10
Cc1ccc(S(=O)(=O)NCCCN2CCN(CCCNS(=O)(=O)c3ccccc3)CC2)cc1	26.3	–	138	5.3	–
O=C(CCNS(=O)(=O)c1ccccc1)N1CCN(CCCNS(=O)(=O)c2ccccc2)CC1	> 202	> 202	> 202	–	–
O=c1nc2n(-c3cccc(Br)c3)c3ccccc3cc-2c(=O)[nH]1	81.7	–	> 136	>1.6	–
COc1ccc(-c2ccc(/C=N/NC(=O)COc3cc(C)ccc3C)o2)cc1Cl	26.4	> 121	> 121	>4.5	–
O=[N+]([O-])c1ccc(S(=O)(=O)NCCCN2CCN(CCCNS(=O)(=O)c3ccc([N+](=O)[O-])cc3)CC2)cc1	18.1	61.1	77.4	4.4	–
CCC[C@H](NC(=O)[C@@H]1[C@H]2CCC[C@H]2CN1C(=O)[C@@H](NC(=O)[C@@H](NC(=O)c1cnccn1)C1CCCCC1)C(C)(C)C)C(=O)C(=O)NC1CC1	–	–	–	58.8	–
COc1ccc(S(=O)(=O)NCCC(=O)N2CCN(C(=O)CCNS(=O)(=O)c3ccc(OC)cc3)CC2)cc1	–	–	> 87.9	–	–
O=S(=O)(NCCN1CCN(CCNS(=O)(=O)c2ccccc2)CC1)c1ccccc1	> 110	–	> 110	–	–
COc1ccc(C(=O)C2=C(O)C(=O)N(c3cnoc3C)C2c2ccc(C(C)(C)C)cc2)cc1OC (stereo not given)	57.2	–	> 105	>1.8	–
O=C(CCNS(=O)(=O)c1ccc2ccccc2c1)N1CCN(C(=O)CCNS(=O)(=O)c2ccc3ccccc3c2)CC1	12	–	40.8	3.4	–
CC(CC(=O)O)CC(=O)Nc1cccnc1 (stereo not given)	> 225	> 225	> 225	–	–
Cc1ccc2nc(N3C(=O)C(O)=C(C(=O)c4cc5ccccc5o4)C3c3cccc(Oc4ccccc4)c3)sc2c1 (stereo not given)	41.8	> 89.5	> 89.5	>2.1	–
O=S(=O)(NCCCN1CCN(CCCNS(=O)(=O)c2ccc(-c3ccccc3)cc2)CC1)c1ccc(Cl)cc1	2.12	–	4.43	2.1	–
O=S(=O)(NCCCN1CCN(CCCNS(=O)(=O)c2cccc3ccccc23)CC1)c1cccc2ccccc12	> 172	> 172	> 172	–	> 1000
O=S(=O)(NCCCN1CCN(CCCNS(=O)(=O)c2cccnc2)CC1)c1cccnc1	> 207	> 207	> 207	–	–
O=C1N/C(=N/N=C/c2ccccc2O)SC1Cc1ccc(Br)cc1 (stereo not given)	10.4	–	15.7	1.5	–
CC(C)(C)c1ccc(C(=O)Oc2ccc3c(-c4ccccc4C(=O)O)c4ccc(=O)cc-4oc3c2)cc1	> 102	> 102	> 102	–	–
O=S(=O)(NCCCN1CCN(CCCNS(=O)(=O)c2ccc(C(F)(F)F)cc2)CC1)c1ccccc1	12.1	–	70.8	5.8	–
O=C(O)C1=CC(=C(c2ccc(O)c(C(=O)O)c2)c2ccc(O)c(C(=O)O)c2)C=CC1=O [AURINTRICARBOXYLIC ACID]	–	–	–	–	0.3
Cc1ccc(S(=O)(=O)NCCCN2CCN(C(=O)CCNS(=O)(=O)c3ccc(C)cc3)CC2)cc1	64.3	173	> 191	>3	–
CC(=O)c1ccc(NC(=O)CSc2nnc(NC(=O)CCc3ccccc3)s2)cc1	> 113	> 113	> 113	–	–
O=[N+]([O-])c1ccc(S(=O)(=O)NCCN2CCN(CCNS(=O)(=O)c3ccc([N+](=O)[O-])cc3)CC2)cc1	17.4	–	> 184	>10.6	–
Cc1ccc(S(=O)(=O)NCCCN2CCN(CCCNS(=O)(=O)c3ccc(C(C)(C)C)cc3)CC2)cc1	3.5	9.44	14.6	4.2	–
Cc1ccc(S(=O)(=O)NCCCN2CCN(CCCNS(=O)(=O)c3ccc(-c4ccccc4)cc3)CC2)cc1	1.98	–	6.55	3.3	–
Cc1ccc(S(=O)(=O)NCCCN2CCN(CCCNS(=O)(=O)c3ccc(Cl)cc3)CC2)cc1	9.93	36	48.8	4.9	–
